# Screens (PubChem)
# This is a sample that favours compounds with a hit; in the whole collection about 4.7% have one here.
# MrgX1 agonist = activates human MrgX1 receptor signaling. Q96LB2. MrgX1-HEK293 cells, Fluo-4 calcium fluorescence, agonist mode; stronger effect = higher value. B-score at 10 µM. 310,000 compounds, 0.44% hits. AID 588627;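 active means calcium response B-score plate-corrected fluorescence ratio at least 3 library SD, with starting fluorescence B-score inside 5 SD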
# Target sequence (Q96LB2 whole entry, looked up): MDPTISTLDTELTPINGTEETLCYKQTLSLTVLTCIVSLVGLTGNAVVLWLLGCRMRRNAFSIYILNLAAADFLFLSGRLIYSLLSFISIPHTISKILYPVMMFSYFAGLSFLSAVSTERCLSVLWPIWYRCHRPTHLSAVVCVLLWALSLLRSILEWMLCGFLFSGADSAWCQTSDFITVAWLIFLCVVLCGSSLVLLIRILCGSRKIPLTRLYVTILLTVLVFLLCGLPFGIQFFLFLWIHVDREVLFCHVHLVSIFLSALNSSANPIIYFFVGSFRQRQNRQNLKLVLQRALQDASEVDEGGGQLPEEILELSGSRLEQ
#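 times = overnight plating, then 30 min 37 °C plus 30 min room-temperature dye loading | assay system = stable human MrgX1 HEK293 cell line | input = fifteen thousand cells per well | signal = kinetic calcium dye fluorescence, Fluo-4 NW | dosing = compound delivered in addition one of three | read-out = B-scored fluorescence response ratio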
# MrgX1 antagonist = blocks BAM8-22 activation of human MrgX1 receptor. Q96LB2. 310,000 compounds, 1.3% hits. B-score at 10 µM. MRGX1-HEK293 calcium flux, Fluo-4, BAM8-22 antagonism; stronger effect = lower value;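 active means calcium-response B-score plate-corrected more than 3 library SD below zero, starting fluorescence within 5 deviations, no agonist response on first addition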;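 further: peak minus trough fluorescence over baseline after final BAM8-22 challenge near maximal dose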
# RGS4 inh = human RGS4 inhibition | P49798 | HEK293 M3R/RGS4 inducible, Fluo-4 calcium flux; stronger effect = higher value; triggered by carbachol at its EC20 | B-score at 10 µM | 310,000 compounds, 0.45% hits | AID 463165;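 active means B-score, a plate-corrected calcium signal, over three deviations above library mean, with baseline fluorescence within five deviations of library mean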;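 further: RGS4 expression induced by doxycycline in cells with stable M3 receptor; B-score is computed from the integrated fluorescence ratio over baseline after carbachol; higher B-score means a larger calcium signal and so more RGS4 inhibition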
# Target sequence (P49798 whole entry, looked up): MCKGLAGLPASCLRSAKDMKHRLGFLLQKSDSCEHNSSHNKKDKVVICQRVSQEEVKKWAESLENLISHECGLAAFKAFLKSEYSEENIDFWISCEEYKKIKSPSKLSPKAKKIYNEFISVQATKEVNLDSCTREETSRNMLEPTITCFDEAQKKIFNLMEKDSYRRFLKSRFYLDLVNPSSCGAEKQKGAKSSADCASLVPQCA
# MrgX1 allo act = human MrgX1 positive allosteric modulation, primary screen; Q96LB2; MrgX1-HEK293, Fluo-4 calcium flux, FDSS; stronger effect = higher value; B-score at 10 µM; 310,000 compounds, 0.63% hits;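 active means plate-corrected calcium response at least 3 library SD above typical, normal starting fluorescence, not activating the receptor alone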;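 further: compound read alongside a low EC10 to EC30 dose of BAM8-22 agonist; peak minus trough fluorescence over baseline measured at the second addition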
# RGS4 act = potentiators or activators of RGS4. AID 463111. B-score at 10 µM. HEK293 M3R/inducible RGS4, carbachol calcium flux Fluo4; stronger effect = lower value. 310,000 compounds, 0.92% hits;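 active means B-score of the integrated calcium signal more than 4 SD below the library mean, with starting fluorescence not abnormally high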;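 further: negative B-score means reduced calcium response which marks RGS4 activation or potentiation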
#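 Material: Inducible-RGS4 HEK293 cells carrying M3 receptor; also added: carbachol at ECmax as muscarinic agonist stimulus; incubation: compound preincubation 20 min at room temperature before agonist; signal: Fluo4-AM (2 µM) calcium-flux fluorescence, kinetic read; measure: integrated calcium ratio converted to B score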
# KCC2 mod = modulates chloride dependent transport by human KCC2; AID 1456; B-score of Tl+ flux slope (higher = more flux/activation; lower = inhibition) at 10 µM; KCC2 cells, thallium flux FluoZin-2 fluorescence; 190,000 compounds, 2.2% hits; Q9H2X9;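 active means thallium flux slope and its plate-corrected score both differing from the plate sample mean at a set confidence after two filtering rounds, in either direction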;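 further: slope of fluorescence scaled to starting intensity during 10 to 20 s after thallium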
# MrgX1 ant reconf = confirmation of human MrgX1 receptor antagonists; shares compounds with MrgX1 antagonist; MrgX1-HEK293, BAM8-22 calcium flux, Fluo-4; stronger effect = lower value; remaining BAM8-22 calcium response % of control (stronger effect = lower value), % at 10 µM; 2,300 compounds, 19% hits; AID 602420;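 active means remaining agonist calcium response no higher than 100% minus 3 SD of agonist-only control wells, with starting fluorescence near control levels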;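 further: agonist BAM8-22 given at a near maximal EC90 to ECmax level; peak minus minimum fluorescence divided by baseline after agonist addition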
# HEK293 Ca flux = counter-screen for MrgX1 antagonists: effect in parental HEK293 cells; shares compounds with MrgX1 antagonist; Fluo-4 calcium fluorescence, FDSS; fluorescence ratio F(max-min)/F0 at 10 µM; 4,000 compounds, 2% hits; AID 624111;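 active means duplicate-averaged calcium fluorescence ratio at least three times the standard deviation of buffer wells, a nonspecific response in parental cells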
# HEK293 Ca counter = MrgX1 allosteric activator counter-screen hit in parental HEK293 cells; shares compounds with MrgX1 antagonist; parental HEK293 calcium flux, Fluo-4 fluorescence ratio; stronger effect = higher value; fluorescence ratio F(max-min)/F0 at 10 µM; 4,000 compounds, 0.4% hits; AID 624114;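 active means calcium fluorescence ratio, averaged over duplicates, at least 3 SD of the buffer-well ratio, meaning a nonspecific response in receptor-free cells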;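 further: untransfected parental HEK293 lacking MrgX1 used as counterscreen for MrgX1 allosteric activators; fluorescence change taken during the second addition on a kinetic imager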
# HEK293 Ca cntr2 = activity in parental HEK293 cells lacking MrgX1 receptor; shares compounds with MrgX1 antagonist; Fluo-4 calcium fluorescence (FDSS); stronger effect = higher value; fluorescence ratio F(max-min)/F0 at 10 µM; 4,000 compounds, 8.7% hits; AID 624115;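 active means calcium fluorescence ratio at least three times the spread of buffer wells, meaning a non-specific response in parental cells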
# Active calls of the source: *; i = inactive; / = not tested or not shown.
SMILES,MrgX1 agonist,MrgX1 antagonist,RGS4 inh,MrgX1 allo act,RGS4 act,KCC2 mod,MrgX1 ant reconf,HEK293 Ca flux,HEK293 Ca counter,HEK293 Ca cntr2
COc1ccc(OCC(=O)Nc2cccc(C(C)=O)c2)cc1,i,-6.25*,i,i,i,0.688,i,i,i,i
COCC(=O)N1CCN(c2nc3ccccc3o2)CC1,i,-4.52*,i,i,i,0.0772,i,i,i,i
CC1(C)C2CCC1(CS(=O)(=O)NC(CC(=O)O)c1cccc(Br)c1)C(=O)C2 (centres undefined),i,i,i,i,i,/,/,/,/,/
CCS(=O)(=O)N1Cc2ccccc2CC1C(=O)N(C)CC(=O)Nc1cccc(F)c1 (centres undefined),i,i,i,i,i,/,/,/,/,/
CCn1c(/C=C/c2ccc(O)c(O)c2)nc2ccccc2c1=O,i,-4.67*,i,i,i,/,i,i,i,i
CC1=CC2=NC(=O)/C(=C/c3cccs3)C(=N)N2O1,i,i,i,i,i,-0.00983,/,/,/,/
COc1cccc(COc2ccc3c(C)c(Cc4ccccc4)c(=O)oc3c2)c1,i,-6.28*,i,i,i,/,i,i,i,i
COc1ccc(C2=NS(=O)(=O)N(C)C(C(=O)N(C)Cc3ccccc3)=C2)cc1OC,i,i,i,i,i,/,/,/,/,/
CC(=O)NC1C(=O)N(CCN2CCOCC2)c2ccc(F)cc21 (centres undefined),i,-5.35*,i,i,i,/,60.5%*,i,i,i
Cc1cc(-c2csc(N)n2)c(C)n1Cc1ccco1,i,i,i,i,i,0.8,/,/,/,/
Cc1ccc(-n2cc(-c3ccccc3)c3c(N4CCN(C)CC4)ncnc32)cc1,i,i,i,i,i,-0.175,/,/,/,/
O=C(Cn1c(=O)c(=O)n(Cc2ccccc2)c2ccc(Cl)cc21)NCC1CCCO1 (centres undefined),i,i,i,i,i,-0.658,/,/,/,/
O=C(NC(=S)NCCN1CCOCC1)c1ccccc1Cl,i,-4.88*,i,i,i,0.821,i,i,i,i
Cc1ccc(Cl)cc1N1CCN(C(=O)c2cc3c(=O)[nH]c4ccccc4c3n2C)CC1,i,-13.9*,i,i,i,-0.683,36.0%*,i,i,i
Cc1nc(=O)c(-c2ccccc2)c(C)n1-c1ccc(S(N)(=O)=O)cc1,i,i,i,i,i,-0.278,/,/,/,/
CC1CCc2c(sc3[nH]c(=S)n(C)c(=O)c23)C1 (centres undefined),i,i,i,i,i,/,/,/,/,/
Cc1c(C(=O)NCC2CCCO2)oc2ccc(S(=O)(=O)N3CCCCC3)cc12 (centres undefined),i,-7.22*,i,i,i,-0.168,84.4%*,i,i,i
Cc1nc(CNS(=O)(=O)c2cccs2)cs1,i,i,i,i,i,-0.0547,/,/,/,/
COC(=O)c1ccc(COC(=O)[C@@H]2CC(O)CN2S(=O)(=O)c2ccccc2[N+](=O)[O-])cc1 (some centres undefined),i,i,i,i,i,/,/,/,/,/
COc1ccc(OC)c(NC(=O)c2cc(-c3cc(C)c(C)cc3O)n[nH]2)c1,i,i,i,i,i,/,/,/,/,/
COc1ccc(NC(=O)CCNC(=O)c2ccco2)cc1Cl,i,i,i,i,i,/,/,/,/,/
O=C(C1CCCCC1)N1CCN(c2ccnc3cc(Cl)ccc23)CC1,i,-11.9*,i,i,i,-1.31,i,i,i,i
CN(C)/C(=N\S(=O)(=O)c1ccc(Br)cc1)c1ccccc1,i,i,i,i,i,/,/,/,/,/
O=C(CCN1C(=O)C2CC=CCC2C1=O)Nc1cccc(Cl)c1 (centres undefined),i,i,i,i,i,/,/,/,/,/
CCN(C(=O)Cc1c(C(=O)O)n(C)c2ccccc12)c1ccc(F)cc1,i,-5*,i,i,i,-0.887,i,i,i,i
SMILES,MrgX1 agonist,MrgX1 antagonist,RGS4 inh,MrgX1 allo act,RGS4 act,KCC2 mod,MrgX1 ant reconf,HEK293 Ca flux,HEK293 Ca counter,HEK293 Ca cntr2
O=C(NCCc1ccncc1)Nc1cccc(Cl)c1,i,-4.56*,i,i,i,/,i,i,i,i
CCOc1ccccc1N1CCN(C/C=C/c2ccc(N(C)C)cc2)CC1,i,-4.66*,i,i,i,-1.06,i,i,i,i
O=C(O)CCNc1ccc(NCCC(=O)O)c2c1C(=O)c1ccccc1C2=O,i,-4.74*,i,i,i,/,i,i,i,i
CCC(C)c1ccccc1NC(=O)COC(=O)c1ccc2[nH]c3c(c2c1)CCCC3 (centres undefined),i,-7.45*,i,i,i,0.133,i,i,i,i
Cc1onc(-c2ccccc2)c1C(=O)NC(C)CCc1ccccc1 (centres undefined),i,i,i,i,i,/,/,/,/,/
O=C(O)CSc1nnc(CNc2cccc(C(F)(F)F)c2)n1Cc1ccco1,i,-7.36*,i,i,i,0.411,78.9%*,i,i,i
CSCCC(NC(=O)c1ccccc1Cl)C(=O)NNC(=O)c1ccncc1 (centres undefined),i,i,i,i,i,/,/,/,/,/
COc1ccccc1CNC(=O)C1CCC1,i,-7.9*,i,i,i,0.111,82.1%*,i,i,i
O=C(Cn1nnc(-c2ccc(CN3CCOCC3)cc2)n1)N(c1ccccc1)c1ccccc1,i,-8.58*,i,i,i,-0.0979,i,i,i,i
Cc1nc(=O)c(-c2ccccc2)c(C)n1-c1ccc(C(=O)O)cc1,i,-4.92*,i,i,i,-1.45,i,i,i,i
CCOC(=O)CSCc1csc(CC(=O)Nc2ccccc2C)n1,i,i,i,i,i,/,/,/,/,/
